Source: PubChem
CHO parental Ca = ATP-evoked calcium signal inhibitors, parental CHO, primary screen, counter-screen for OX1R antagonist project, cell-based, fluorescence, Fluo-8 calcium dye; 330,000 compounds, 0.63% hits; parental CHO-K1, ATP-induced calcium, Fluo-8 fluorescence; inhibition, % at 5.6 µM;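 active = inhibition above that plate's mean sample inhibition plus 3 SD, cut at about 26% in these data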
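Material: Parental CHO cells | Reagent: ATP | Compound dosing: Single nominal dose of 5.6 µM per compound | Detection: Intracellular calcium via Fluo-8 no-wash fluorescent dye | Read-out: % inhibition of ATP-induced calcium mobilization | Benchmarks: Low control ATP plus DMSO, high control DMSO only | Replicates: Singlicate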
GalR3 antagonist = GalR3 antagonists in HEK293 cells, primary screen, cell-based, fluorescence readout; Galanin receptor type 3 (Homo sapiens), O60755; HEK293 GalR3-CNG cAMP membrane potential fluorescence; galR3 body fused to GalR1 C-terminus; inhibition, % at 3 µM; 360,000 compounds, 0.44% hits; AID 651719, 2012;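 active = inhibition above the screen-wide average plus 3 SD, cut at about 13% in these data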;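 note: forskolin and galanin both at EC90 stimulate the cells; cAMP rise reported by CNG channel membrane potential dye signal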
Target sequence (O60755 1-299 limits assumed): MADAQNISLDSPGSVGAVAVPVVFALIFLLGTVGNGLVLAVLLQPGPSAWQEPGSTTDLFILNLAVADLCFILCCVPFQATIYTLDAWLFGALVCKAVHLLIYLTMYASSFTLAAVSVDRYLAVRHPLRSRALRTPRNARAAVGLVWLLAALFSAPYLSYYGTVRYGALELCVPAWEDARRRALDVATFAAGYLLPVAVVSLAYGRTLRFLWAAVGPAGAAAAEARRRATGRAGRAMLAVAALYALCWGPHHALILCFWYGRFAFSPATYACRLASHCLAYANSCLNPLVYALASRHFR
OX1R antag-1 = OX1R (HCRTR1) antagonists, primary screen, fluorescence, CHO/OX1R cells, Fluo-8 calcium, orexin A | 330,000 compounds, 0.43% hits | Fluo-8 calcium fluorescence | AID 434989, 2010 | Orexin/Hypocretin receptor type 1 (Homo sapiens), O43613 | inhibition, % at 5 µM;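 active = inhibition above its plate's threshold, mean inhibition of all tested compounds on the plate plus 3 SD, cut at about 37% in these data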
GPR7 antag = GPR7 receptor antagonists, primary screen, cell-based, fluorescence, single concentration | Neuropeptides B/W receptor type 1 (Homo sapiens), P48145 | GPR7-expressing cells, fluorescence antagonist assay | inhibition, % at 4.4 µM | 290,000 compounds, 1.1% hits; in the data active = inhibition above about 16%, passing the limit was not always enough;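 note: cells stimulated with the agonist NPW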
Target sequence (P48145 whole entry, looked up): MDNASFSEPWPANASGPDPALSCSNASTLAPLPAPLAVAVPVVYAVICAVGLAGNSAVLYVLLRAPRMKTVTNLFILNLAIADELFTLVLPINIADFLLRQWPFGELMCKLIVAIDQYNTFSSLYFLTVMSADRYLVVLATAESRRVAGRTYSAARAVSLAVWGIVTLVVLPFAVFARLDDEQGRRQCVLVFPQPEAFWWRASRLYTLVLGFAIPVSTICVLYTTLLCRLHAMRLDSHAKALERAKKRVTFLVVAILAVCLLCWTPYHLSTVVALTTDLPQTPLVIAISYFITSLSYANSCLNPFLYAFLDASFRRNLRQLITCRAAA
OX1R antag-2 = antagonists of human orexin 1 receptor (OX1R) | 330,000 compounds, 1.8% hits | Orexin/Hypocretin receptor type 1 (Homo sapiens), O43613 | inhibition, % at 6.6 µM | OX1R-expressing cells, FRET antagonist read-out; in the data active = inhibition mostly above about 38%, no sharp cut-off; inactive = mostly below about 40%
GPR7 antag cf = GPR7 receptor antagonists, confirmation, cell-based, fluorescence, single concentration; shares compounds with GPR7 antag; GPR7-expressing cells, calcium fluorescence antagonist mode; inhibition, % at 4.4 µM; 2,400 compounds, 52% hits; AID 1952, 2009; in the data active = inhibition above about 24%;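 note: stimulated with the GPR7 agonist NPW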
MCHR1 antag = MCHR1 antagonists in cells, counter-screen for GPR7 antagonist project, cell-based, fluorescence, human; shares compounds with GPR7 antag; MCHR1-expressing cells, fluorescence antagonist assay; inhibition, % at 4.4 µM; 2,400 compounds, 62% hits; AID 2148, 2009; in the data active = inhibition above about 22%
Numbers stand for hits; - = inactive; . = not tested or not shown. Only some compounds are listed: those with a hit (about 3.1% of all), similar ones and a draw of the others.

SMILES	CHO parental Ca	GalR3 antagonist	OX1R antag-1	GPR7 antag	OX1R antag-2	GPR7 antag cf	MCHR1 antag
Clc1ccc(CN=C(Nc2ccccc2)NC2CCCCC2)cc1	-	-	-	40	-	57	45
O=S(=O)(Nc1cccc(-c2cn3c(n2)SCC3)c1)c1ccc(F)cc1F	-	-	-	25	-	-	-
O=C(Nc1c[nH]c(=O)[nH]c1=O)c1ccc2c(c1)C(=O)N(c1cccc([N+](=O)[O-])c1)C2=O	.	-	.	-	.	.	.
CN(c1ccc(Cl)cc1)c1cc2c(c3c1ccn3C)C1CCC2O1 (stereo not drawn)	.	-	.	.	.	.	.
CCc1ccc2[nH]c(=O)c(C(c3nnnn3Cc3ccccc3)N3CCOCC3)cc2c1 (stereo not drawn)	-	-	-	-	-	.	.
Cc1ccc(C)c(-n2c3nc(=O)[nH]c(=O)c-3cc3cc([N+](=O)[O-])ccc32)c1	-	-	-	22	-	42	43
O=C(c1ccc(N2CCN(C(=O)c3ccccc3Br)CC2)cc1)c1cccc(F)c1	-	-	-	28	-	-	69
O=C(C(=O)N1CCC(CNC(=O)c2cccnc2Cl)CC1)c1cc2ccccc2o1	.	-	.	.	.	.	.
CC(OC(=O)CC1Sc2ccccc2NC1=O)C(=O)N(C)Cc1ccccc1 (stereo not drawn)	.	-	.	.	.	.	.
Cn1cnc([N+](=O)[O-])c1Sc1ccc(C(C)(C)C)cc1	-	-	-	27	-	38	26
CS(=O)(=O)c1ncc(Cl)c(C(=O)Nc2ccc(OC(F)F)cc2)n1	-	.	-	51	53	88	94
O=C(C/C=N\OCc1ccc([N+](=O)[O-])cc1)Nc1ccc(Cl)cc1	-	-	-	25	-	31	40
COc1ccc(NC(=O)CSc2n[nH]c(C)c2[N+](=O)[O-])cc1	-	-	-	22	-	-	-
CC(C)c1ccccc1OCC(O)CN1CCN(S(=O)(=O)c2ccc([N+](=O)[O-])cc2)CC1 (stereo not drawn)	-	-	-	47	-	45	76
CCN(CC)C(=O)c1ncn2c1C(=O)NC[C@@H]2C	.	-	.	.	.	.	.
CCn1c2ccccc2c2cc(CN3CCN(S(C)(=O)=O)CC3)ccc21	-	-	-	-	-	.	.
CC1(C)NC(=O)N(CC(=O)Nc2cc(S(=O)(=O)N3CCOCC3)ccc2N2CCOCC2)C1=O	-	.	-	27.4	-	-	-
COc1ccccc1NC(=O)CSc1nc2ccccc2n1C(C)=O	-	-	-	21	-	-	-
O=C1C2C3c4ccccc4C(c4ccccc43)C2c2nc3ccccc3n21 (stereo not drawn)	-	-	-	22	-	-	32
CCN(c1ccccc1)S(=O)(=O)c1ccc(NC(=O)c2nc(S(C)(=O)=O)ncc2Cl)cc1	46	.	62	98	-	97	102
Cc1cccc(N(C)C(=O)COc2cc(=O)n(C)c3ccccc23)c1	-	-	-	63.6	-	-	-
O=C1COc2ccc(C(=O)COC(=O)Cn3cnc4ccccc43)cc2N1	-	-	-	24	-	-	-
COC(=O)C1=C(N)Oc2cc(C)n(CC3CCCO3)c(=O)c2C1c1ccccc1OC (stereo not drawn)	-	-	-	-	-	.	.
CC(C)CCNC(=O)CCS(=O)(=O)c1cccc2nonc12	-	-	-	-	-	.	.
CCC(CC)C(=O)N(C)c1c(C)nc2c(OCc3ccc(Cl)cc3Cl)cccn12	.	-	.	.	.	.	.
SMILES	CHO parental Ca	GalR3 antagonist	OX1R antag-1	GPR7 antag	OX1R antag-2	GPR7 antag cf	MCHR1 antag
Cc1ccc(S(=O)(=O)N2CCCCC2)cc1NC(=O)CSc1ncnc2ccccc12	-	-	-	-	-	.	.
O=C(Nc1cccc(F)c1)Nc1cccc(Cl)c1	-	-	-	34	-	40	55
Cc1ccccc1C(=O)N[C@H](C(=O)N1CCC[C@H]1C(=O)NC1CCCC1)c1ccccc1	.	-	.	.	.	.	.
CN(C)c1ccc(Nc2ccc([N+](=O)[O-])cn2)cc1	-	-	-	24.3	43.2	40.7	-
O=C1CCCC2=C1[C@@]1(O[C@H]3C=CC=CN23)C(=O)N(c2ccccc2)c2ccccc21	.	-	.	.	.	.	.
Nc1nc(CN2CCN(c3ccccc3)CC2)nc(N2CCCc3ccccc32)n1	-	-	-	-	-	.	.
COC(=O)[C@@H](NCc1ccc(B(O)O)cc1)C(C)C	.	-	.	.	.	.	.
Cc1ccc(NC(=O)CNC(=O)CN2C(=O)c3ccccc3C2=O)cc1	.	-	.	.	.	.	.
O=C(/C=C/c1ccc([N+](=O)[O-])s1)N1CCN(c2ccccc2)CC1	-	-	-	26	-	-	-
Cc1cccc(C(c2c(C)nn(-c3ccccc3)c2N)c2c(C)nn(-c3ccccc3)c2N)c1	-	-	-	21	-	-	-
CC(C)[C@H](NC(N)=O)C(=O)Nc1ccc(F)c(Cl)c1	-	-	-	22.3	-	-	-
O=C(NCCC1=CCCCC1)c1ccc(Cl)c(S(=O)(=O)N2CCCCC2)c1	-	-	-	50	-	44	50
Cc1ccccc1Nc1nc(N)nc(CSc2nnc3sc4ccccc4n23)n1	-	-	-	-	-	.	.
C[C@H]1CC[C@H]2C(=O)N3[C@H](c4ccccc4Br)[C@@H](C)CC[C@H]3C(=O)N2[C@@H]1c1ccccc1Br	-	.	-	29	75	57	59
Cc1cccc(NC(=O)CNC(=O)c2ccc(S(=O)(=O)NCc3ccco3)cc2)c1C	.	-	.	.	.	.	.
O=C(CSc1cn(CCNC(=O)c2c(F)cccc2F)c2ccccc12)NCC1CCCO1 (stereo not drawn)	-	-	-	-	-	.	.
O=C(NC1CCCCC1)C(c1ccncc1)N(Cc1ccc2c(c1)OCO2)C(=O)c1cnsn1 (stereo not drawn)	-	-	-	26	-	30	-
c1cc(-c2cc3c(o2)CCCC3OCCN2CCOCC2)cs1 (stereo not drawn)	.	-	.	.	.	.	.
O=C(O)CCCCN1C(=O)C=CC1=O	.	-	.	.	.	.	.
CCc1nc2c(OCC3CCCCC3)cccn2c1N(C=O)Cc1ccc(OC)cc1	.	-	.	.	.	.	.
CC(=O)Oc1ccccc1Cn1c(C)c(C(=O)N(C)Cc2ccc(F)cc2)sc1=O	.	-	.	.	.	.	.
CCN(CC)C(=O)[C@H]1C[C@@H]2[C@H](C[C@@H](c3ccccc3)[C@H]1C)N(c1ccc(F)cc1)C(=O)N2CCCOc1ccccc1	.	-	.	.	.	.	.
O=C1O[C@@H](c2ccccc2)C[C@@H](O)C(=O)CCc2ccccc21	.	-	.	.	.	.	.
O=C(CN(C(=O)c1csnn1)c1cccc(F)c1)NC1CCCC1	-	-	-	28	-	-	-
